Columns and labels:
[1] = molecular target: apoC-III (Homo sapiens, UniProt P02656); assay type: biochemical; settings: 33 μM apoC-III added to pooled human HTG plasma (TG=360 mg/dL) with LPL
Procedure, shortened: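 Pooled human HTG plasma (TG=360 mg/dL) was incubated with LPL and test compound at 0–100 μM (0–0.47 mg/mL), with or without 33 μM apoC-III. Reference conditions were LPL alone and LPL with apoC-III. Lipolysis was read as NEFA generation, measured enzymatically. Results are the mean of triplicates ± S.D. (two-way ANOVA, Bonferroni post-test).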

[2] = tested on: lipoprotein lipase (LPL); assay: Ex vivo TG lipolysis; assay type: biochemical; settings: human apoC-II-deficient plasma (TG=1711 mg/dL) with added LPL
Procedure, shortened: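 Human apoC-II-deficient plasma (TG=1711 mg/dL) was spiked with LPL plus test compound at the indicated concentrations or at 10 μM. LPL activity was read as NEFA generation, measured enzymatically. Results are the mean of triplicates ± S.D. (two-way ANOVA, Bonferroni post-test), or N=8 at 10 μM (Mann-Whitney).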

Sequence of apoC-III (P02656 21-99): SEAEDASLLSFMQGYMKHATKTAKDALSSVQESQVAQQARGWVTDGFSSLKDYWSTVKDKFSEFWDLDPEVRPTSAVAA

Substance | inhibition of ex vivo lipolysis of TG [1] | stimulation of ex vivo lipolysis [2]
apoC-III: apolipoprotein C-III, inhibits LPL | approximately 40% | –
TYLPAVDEKLRDLYSKSTAAMSTYTGIFTDQVLSVLKGEE [RCH2] | – | only partial activity
